E-selectin induc – induces E-selectin expression in human endothelial cells; P16581; HUVEC E-selectin immunofluorescence imaging; normalized: neutral wells 0, TNF-alpha wells 100; activation, % at 7.58 µM; 0.37% of 260,000 active;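 active = mean E-selectin-positive cell signal at least 10% of the positive control, reached in at least 60% of replicates, without over 20% cell loss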
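material = human umbilical vein endothelial cells (HUVEC), E-selectin induction | quantity = 3,000 cells/well | medium = EGM-2 growth medium on 0.1% gelatin-coated wells | technique = immunofluorescence imaging | read-out basis = % PE-positive cells | control set = TNF-alpha positive control, DMSO neutral control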
CFTR F508del cor – correctors of CFTR F508del function in bronchial epithelial cells; CFBE cells, YFP halide quenching; stimulated with forskolin plus potentiator P3; % fluorescence drop versus neutral controls; activity (quench increase), % at 7.58 µM; 0.36% of 350,000 active;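 active = mean added fluorescence quench of at least 8% versus neutral control, with both replicates also reaching 8%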;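 also: cells transiently co-express mutant CFTR-F508del with the halide-sensitive YFP; corrector assay measuring rescue of mutant channel to the surface after 24 h compound exposure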
HIV Env fusion – inhibitors of HIV Env-mediated cell fusion | HeLa-JRFL Env/CEM21 cell fusion, luciferase | inhibition, % at 12.3 µM | 1.1% of 360,000 active | AID 651610;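 active = mean replicate inhibition score of at least 50 and every replicate individually at or above 50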;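 also: 0% = plate neutral controls and 100% = maraviroc near 300 nM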
S100A4 inh HTS – inhibitors of human S100A4 binding to myosin IIA peptide. S100A4/TAMRA-MyoIIA peptide fluorescence polarization. inhibition, % at 10.7 µM. AID 652163. 0.14% of 360,000 active;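 active = mean inhibition of at least 70% across replicates, with every replicate also reaching that level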
Target sequence (P26447 whole entry, looked up): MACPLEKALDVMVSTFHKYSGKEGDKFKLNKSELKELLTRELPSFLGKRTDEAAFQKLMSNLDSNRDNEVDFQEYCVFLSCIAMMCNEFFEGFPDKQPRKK
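Assay system: human S100A4 monomer with TAMRA-labelled myosin IIA peptide / Buffer or medium: Calcium-containing HEPES buffer, pH 7.2 / Reagent: TAMRA-labelled myosin IIA heavy-chain peptide probe, 5 nM / Compound: one dose per compound / Timing: polarization read 5 min after assay mix addition, stable 5–60 min / Benchmarks: neutral control DMSO, positive control TFP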
FGF22 binding – binders of recombinant human FGF22 by thermal shift | SYPRO orange fluorescence; percent of sucrose octasulfate shift, DMSO zero | activity (Tm shift, normalised), % at 9.99 µM | 1.5% of 340,000 active | Q9HCT0;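 active = mean Tm shift, scaled 0 neutral to 100 positive control, at about 1.3% or above, every replicate too, limit read from the data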
Target sequence (Q9HCT0 whole entry, looked up): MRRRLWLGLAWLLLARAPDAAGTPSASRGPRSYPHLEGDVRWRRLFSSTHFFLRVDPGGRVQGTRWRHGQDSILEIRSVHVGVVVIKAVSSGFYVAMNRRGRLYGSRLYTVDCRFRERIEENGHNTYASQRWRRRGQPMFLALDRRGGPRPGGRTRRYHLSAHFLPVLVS
Starred values were filed as active, the others as inactive; x = no result given; [ ] = remark or other dose. Compounds with a hit are over-represented: about 2.7% of the library has one in this group of screens.

SMILES	E-selectin induc	CFTR F508del cor	HIV Env fusion	S100A4 inh HTS	FGF22 binding
O=C(N[C@@H]1CC[C@@H](CC(=O)N2CCN(c3ccccc3)CC2)O[C@H]1CO)c1ccccc1	0	0	-9[16.7 µM]	11	0
COc1ccc(S(=O)(=O)N(C)C[C@H]2Oc3ccc(NC(=O)CCC(F)(F)F)cc3CC(=O)N([C@@H](C)CO)C[C@@H]2C)cc1	0	1	x	-11	0
C[C@H]1CN([C@@H](C)CO)S(=O)(=O)c2ccc(-c3cccnc3)cc2O[C@@H]1CN(C)C(=O)NC1CCCC1	5	1	-14[16.7 µM]	-1	0
Cc1ccc(S(=O)(=O)N(C)C[C@@H]2Oc3c(NS(=O)(=O)c4ccc(Cl)cc4)cccc3C(=O)N([C@@H](C)CO)C[C@H]2C)cc1	49*	-2	-16[16.7 µM]	-6	0
CCCNC(=O)N1[C@H](CO)[C@@H](c2ccc(C3=CCCC3)cc2)[C@@H]1CN(C)C(C)=O	0	8.1*	x	x	x
O=C(O)C1CCC(Cn2c(SCc3cc(=O)n4cc(Br)ccc4n3)nc3ccsc3c2=O)CC1 (stereo not given)	0	1	16	4	0
O=C(OCc1cccc([N+](=O)[O-])c1)c1cccnc1	x	-1	-35	5	43*
COc1ccc(NC(=O)[C@@H](NC(N)=O)C(C)C)cc1Cl	x	-3	7	1	44*
Cc1ccc(C2(C)CC(C)(C)N(C(=O)CSc3nnc(C)s3)c3ccccc32)cc1 (stereo not given)	x	x	26	x	x
CN1c2ccc(-c3cccc(C#N)c3)cc2[C@H]2[C@H](CCN2S(=O)(=O)c2ccccc2)[C@H]1CO	0	3	x	-1	0
CCc1ccccc1NCC(=O)Nc1ccccc1C(=O)OC	x	2	8	-1	44*
CCOC(=O)C1(C)/C(=N/Nc2ccccc2)C(=O)C(=O)N1c1ccccc1 (stereo not given)	x	x	-66	x	x
COc1ccc(CN(C)C[C@@H]2OCCCC[C@@H](C)Oc3ccc(NC(=O)c4ccccc4)cc3C(=O)N([C@@H](C)CO)C[C@@H]2C)cc1	0	2	-21[16.7 µM]	1	x
O=C(CSc1nc2ccccc2c(=O)n1Cc1ccc(F)cc1)NCc1cccs1	x	4	62*	30	0
COc1ccc(C(C(=O)NC2CCCC2)n2c(CSCCOc3ccccc3)nc3ccccc32)cc1 (stereo not given)	0	-2	78*	-2	0
CCCCNC(=O)N(O)C1N(/N=C/c2cccs2)C(=S)SC1(C)C (stereo not given)	0	-1	67*	1	0
O=C(CNc1n[nH]c(=O)[nH]c1=O)N/N=C/c1ccccc1	x	0	6	-2	0
CC(C)NC(=O)Nc1ccc2c(c1)C(=O)N([C@H](C)CO)C[C@H](C)[C@@H](CN(C)Cc1ccc(Oc3ccccc3)cc1)O2	0	1	x	-8	0
C[C@H](CO)N1C[C@H](C)[C@H](CN(C)C(=O)NC2CCCCC2)Oc2cc(C#Cc3cccc(F)c3)ccc2S1(=O)=O	-4	8.4*	25[16.7 µM]	1	0
CN(Cc1ccon1)Cc1cn[nH]c1-c1ccc(-c2ccccc2)cc1	x	0	8	-10	43*
Cc1ccc(NS(=O)(=O)c2cc(C(=O)NCCSc3ccc(C)cc3)ccc2C)cc1	x	x	97*	x	x
CNC[C@H]1OCCCC[C@@H](C)Oc2ccc(NS(=O)(=O)c3cccs3)cc2C(=O)N([C@@H](C)CO)C[C@H]1C	0	2	13[16.7 µM]	1	0
O=C(NC(c1ccc(F)cc1)c1ccc2ccccc2n1)C1CCN(CCOc2ccc(Cl)cc2)CC1 (stereo not given)	0	-2	77*	-8	0
COC(=O)CN1C(=O)N/C(=C/c2cc(Cl)c(OC)c(OC)c2)C1=O	1	0	-1	-3	0
NC(=O)C(=O)N/N=C/c1c[nH]c2ccc(Br)cc12	x	3	3	1	-1
SMILES	E-selectin induc	CFTR F508del cor	HIV Env fusion	S100A4 inh HTS	FGF22 binding
O=c1[nH]c(CSc2nnnn2-c2ccccc2)nc2ccccc12	0	0	6	-1	43*
CC1CN(S(=O)(=O)c2ccc(C(=O)Nc3nc(-c4cc5ccccc5o4)cs3)cc2)CC(C)O1 (stereo not given)	x	8	38	0	44*
CCCN1[C@@H]2c3ccc(-c4cccc(F)c4)c(=O)n3C[C@H]1[C@H](CO)[C@H]2C(=O)NCC1CC1	-1	x	5[16.7 µM]	5	0
CCCC12C(=O)C(C)(C(c3ccccc3)=C1c1ccccc1)C1C(=O)N(c3ccc(C)cc3)C(=O)C12 (stereo not given)	-2	x	83*	1	0
COc1ccc(NC(=O)c2cccc([N+](=O)[O-])c2)cc1	x	0	-24	0	0
CC(C)c1ccc(NC(=S)Nc2ccc3cn[nH]c3c2)cc1	6	0	0	-1	41
COc1ccc2c3c([nH]c2c1)[C@@H](CO)N(S(C)(=O)=O)CC31CN(CC2CCOCC2)C1	0	0	x	5	x
C[C@H](NC(=O)C[C@@H]1C=C[C@@H](NC(=O)Nc2ccc3c(c2)OCO3)[C@@H](CO)O1)c1ccccc1	0	1	x	11	x
C[C@@H]1CN([C@H](C)CO)C(=O)c2cccc(NC(=O)C3CC3)c2O[C@@H]1CN(C)Cc1ccc2c(c1)OCO2	0	2	-10[16.7 µM]	-7	0
C/C=C/c1ccc([C@@H]2[C@H](CO)N(C(=O)c3ccccc3)C23CN(C(C)=O)C3)cc1	0	1	x	14	x
NS(=O)(=O)c1ccc(Cl)c(S(N)(=O)=O)c1	-1	10*	x	5	0
COc1ccc(NC(=O)C2CCCN2C(=O)Nc2cccc(F)c2)cc1 (stereo not given)	6	9.7*	-5	-1	0
CCn1cc(CN2CCN(Cc3ccc(OC)c(C)c3C)C(CCO)C2)c(C)n1 (stereo not given)	5	-1	2	0	0
CCCCNC(=O)N1CCN(c2ccccc2OCC)CC1	88*	2	-2	1	0
CCn1cc(C(=O)NC2CCCc3c2cnn3-c2cccc(C)c2C)cn1 (stereo not given)	-1	4	57*	1	0
O=C(/C=C/NNC(=O)c1ccc(Cl)cc1)c1ccccc1	x	3	23	0	44*
CCOC(=O)C(NC(=O)c1cccc(Cl)c1)(OCc1ccccc1)C(F)(F)F (stereo not given)	-2	x	4	2	33*
O=S(=O)(N[C@H]1CC[C@@H](CCn2cc(C3(O)CCCC3)nn2)O[C@@H]1CO)c1ccc(Cl)cc1	1	1	-10[16.7 µM]	7	0
CCCNC(=O)N1[C@H](C#N)[C@H](c2ccc(-c3cccnc3)cc2)[C@@H]1CO	0	1	64*[16.7 µM]	42	0
CCN(CC(=O)Nc1ccc(NC(C)=O)cc1)C(=O)C(c1ccccc1)c1ccccc1	x	4	-3	1	43*
C[C@H](C(=O)N(C)C[C@H]1OCc2ccccc2-c2ccccc2C(=O)N([C@@H](C)CO)C[C@H]1C)c1ccccc1	0	1	21[16.7 µM]	11	0
Oc1cc2c(cc1O)C(c1ccccc1)CNCC2 (stereo not given)	0	9.5*	-6	2	-1

From PubChem BioAssay
